Data reported in PMC5316514 (Clinical cancer research : an official journal of the …, 2016).
Several values for one entry are separate records, joined by “and”; a condition that tells them apart may be missing. Equal values may be shown once. Entries after “also recorded” stand apart in the source; their conditions may differ.

What was measured:
PDE4 = settings: cited from earlier work
Safety / adverse events = format: in vivo, human
In short: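 Ten patients received 21-day cycles of oral roflumilast 500 mcg daily. Prednisone 60 mg/m2 PO daily was added on days 8–14 of cycle 1 (maximum 100 mg daily) and on days 1–7 of later cycles. Incidence, severity, relationship and type of adverse events during treatment and follow-up were graded by NCI CTCAE version 4.03.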

[1] = system: relapsed/refractory B cell malignancies; assay: Clinical response and days in trial, phase Ib trial; format: in vivo, human; settings: roflumilast plus prednisone
In short: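 Cycles lasted 21 days, with oral roflumilast 500 mcg daily throughout. Prednisone 60 mg/m2 PO daily was given on days 8–14 in cycle 1 (maximum 100 mg daily) and on days 1–7 in later cycles. Response was scored by International Working Group revised criteria for each disease.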

PI3K = PI3K activity; format: in vivo, human
AKT = AKT phosphorylation; format: in vivo, human; settings: 5 of 8 patients; roflumilast single agent, day 8 vs day 0, PBMC, western blot
B cell lymphoma = settings: murine model of B cell lymphoma; cited from earlier work
[2] = roflumilast 500 mcg PO daily plus prednisone, 10 patients
[3] = individual patient (UPN, diagnosis in the row)
[4] = individual patient, PI3K/AKT non-suppressors
[5] = individual patient, PI3K/AKT suppressors

SMILES: O=C(Nc1c(Cl)c[n+]([O-])cc1Cl)c1ccc(OC(F)F)c(OCC2CC2)c1 [roflumilast N-oxide]
- IC50 for inhibition of PDE4 (PDE4): 0.8 ng/mL

SMILES: O=C(Nc1c(Cl)cncc1Cl)c1ccc(OC(F)F)c(OCC2CC2)c1 [roflumilast]
- transitory episode of suicidal ideation, patients (Safety / adverse events; UPN#10, end of first cycle, resolved upon cessation of study drug): One patient
- transient ≥ grade 2 neutropenia, patients (Safety / adverse events; roflumilast 500 mcg PO daily plus prednisone, 3 of 10 patients): 30%
- grade 4 events (Safety / adverse events; [2]): no grade 4 events
- incidence of most common ≥Grade 2 treatment-related AEs (fatigue, anorexia, neutropenia), all causality (Safety / adverse events; [2]): ≥ 25%
- tolerability of treatment (Safety / adverse events; [2]): generally well tolerated
- partial response or stable disease, share of evaluable patients ([1]; 6 of nine evaluable patients): 66%
- average days in trial, true PI3K/AKT suppressor profile ([1]; clinically evaluable patients): 156 days
- average days in trial, without PI3K/AKT suppression ([1]; clinically evaluable patients): 91 days
- days in trial, range, true PI3K/AKT suppressor profile ([1]; clinically evaluable patients): 49 to 315 days
- days in trial, range, without PI3K/AKT suppression ([1]; clinically evaluable patients): 28 to 139 days
- partial response or stable disease in PI3K/AKT suppressor group ([1]; four of five patients): 80%
- Best response [1, 3]: Stable disease; also recorded: Withdrawn; also recorded: Progressed; also recorded: Partial response
- days in trial (second figure of No of cycles/days in trial) [1, 3]: 4 / 105 days and 4 / 98 days and 1 / 29 days and 2 / 46 days and 8 / 190 days and 13 / 315 days and 2 / 49 days and 1 / 28 days and 5 / 139 days and 5 / 127 days
- Best response [1, 4]: Stable disease; also recorded: Progressed
- Days on trial [1, 4]: 139 days and 105 days and 29 days and 28 days
- Best response [1, 5]: Stable disease; also recorded: Partial response; also recorded: Progressed
- Days on trial [1, 5]: 190 days and 315 days and 49 days and 127 days and 98 days
- patients with early progression (during first or second cycle) ([1]; of nine evaluable patients): 3 patients
- days in trial until progression, death or withdrawn consent, range [1]: 28 to 315 days
- median number of days in trial until progression, death or withdrawn consent [1]: 105 days
- average days in trial, patients of Hispanic origin ([1]; p=0.08 vs non-Hispanic): 193 days
- PI3K suppression in non-PI3K/AKT suppressors (PI3K; n=4, no pAKT suppression, day 8 vs day 0, PBMC): < 25%
- patients with significantly suppressed PI3K activity, number of evaluated (PI3K; roflumilast 500 mcg PO daily single agent, day 8 vs day 0, PBMC): 7 of the 9
- patients evaluated with significantly suppressed PI3K activity (PI3K; roflumilast as single agent, 7 days, PBMC): 77%
- samples with marked suppression of pAKT (T308) levels (AKT): 62.5%
- IC50 for inhibition of PDE4 (PDE4): 0.3 ng/mL
- survival (B cell lymphoma): improved
- tumor burden (B cell lymphoma): significantly suppressed
